Measured values published in ChEMBL document CHEMBL1156224, “Design, synthesis, and antibiofilm activity of 2-arylimino-3-aryl-thiazolidine-4-ones” (2010).
In brackets after ≈: the same amount, converted by molar mass.

Key:
Format in all cases: functional
[1] = test system: Staphylococcus epidermidis; test: Antibacterial activity against Staphylococcus epidermidis RP62A 6 hrs biofilm after 16 hrs by microtiter plate method
Outline: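 S. epidermidis RP62A overnight culture diluted 1:10 in TSB (OD600 0.6–0.8), then 1:200 in MH; inoculated into 96-well polystyrene wells, 37 °C for 6 h to form young biofilm. Wells washed four times with sterile PBS, fresh TSB with compound at various concentrations added, further 37 °C for 16 h.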

[2] = test system: Staphylococcus epidermidis; test: Antibacterial activity against Staphylococcus epidermidis RP62A by broth microdilution method
Outline: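 MIC against S. epidermidis RP62A by CLSI broth microdilution run in tubes (tube-dilution).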

[3] = test system: Staphylococcus epidermidis; test: Antibacterial activity against Staphylococcus epidermidis RP62A assessed as colony number after 24 hrs microdilution agar plate method
Outline: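 MBC: 100 μl from each tube without visible growth in the MIC assay subcultured onto compound-free Mueller-Hinton agar, 37 °C for 24 h. Endpoint is the lowest concentration giving subcultures with no more than five colonies per plate.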

Row | Compound | MIC [2] [µM] | Activity [1] [µM] | MBC [3] [µM]
1 | COC(=O)c1cccc(-c2ccc(/C=C3\S/C(=N\c4ccc(C)cc4)N(c4ccc(C)cc4)C3=O)o2)c1 | > 200 | >200 | > 200
2 | COc1cc(/C=C2\S/C(=N\c3ccccc3C)N(c3ccccc3C)C2=O)ccc1OCC(=O)O | > 200 | >200 | > 200
3 | COc1cc(/C=C2\S/C(=N\c3ccccc3)N(c3ccccc3)C2=O)ccc1O | > 200 | >200 | > 200
4 | COC(=O)c1cccc(-c2ccc(/C=C3\S/C(=N\c4ccccc4C)N(c4ccccc4C)C3=O)o2)c1 | > 200 | >200 | > 200
5 | CCc1ccccc1/N=C1\S/C(=C\c2ccc(O)cc2)C(=O)N1c1ccccc1CC | > 200 | >200 | > 200
6 | COC(=O)COc1ccc(/C=C2\S/C(=N\c3ccccc3C)N(c3ccccc3C)C2=O)cc1OC | > 200 | >200 | > 200
7 | CCc1ccccc1/N=C1\S/C(=C\c2ccc(OCC(=O)OC)cc2)C(=O)N1c1ccccc1CC | > 200 | >200 | > 200
8 | CCc1ccccc1/N=C1\S/C(=C\c2cccc(OCC(=O)OC)c2)C(=O)N1c1ccccc1CC | > 200 | >200 | > 200
9 | CN(C)c1ccc(/C=C2\S/C(=N\c3ccccc3)N(c3ccccc3)C2=O)cc1 | > 200 | >200 | > 200
10 | COc1cc(/C=C2\S/C(=N\c3ccccc3)N(c3ccccc3)C2=O)ccc1OCC(=O)O | > 200 | >200 | > 200
11 | CCc1ccccc1/N=C1\S/C(=C\c2cccc(O)c2)C(=O)N1c1ccccc1CC | > 200 | >200 | > 200
12 | COC(=O)COc1ccc(/C=C2\S/C(=N\c3ccccc3C)N(c3ccccc3C)C2=O)cc1 | > 200 | >200 | > 200

Now from value to molecule, other results behind:

Row | MIC [2] [µM] | Compound | Activity [1] [µM] | MBC [3] [µM]
13 | > 200 | COc1cc(/C=C2\S/C(=N\c3ccccc3C)N(c3ccccc3C)C2=O)ccc1O | >200 | > 200
14 | > 200 | CCc1ccccc1/N=C1\S/C(=C\c2ccc(-c3cccc(C(=O)OC)c3)o2)C(=O)N1c1ccccc1CC | >200 | > 200
15 | > 200 | Cc1ccccc1/N=C1\S/C(=C\c2ccc(OCC(=O)O)cc2)C(=O)N1c1ccccc1C | >200 | > 200
16 | 50 (≈ 24.3 µg/mL) | CCc1ccccc1/N=C1\S/C(=C\c2cccc(OCC(=O)O)c2)C(=O)N1c1ccccc1CC | 100 | 100
17 | 6.25 (≈ 3.29 µg/mL) | COc1ccc(/N=C2\S/C(=C\c3ccc(-c4cccc(C(=O)O)c4)o3)C(=O)N2c2ccc(OC)cc2)cc1 | 6.25 | 25
18 | > 200 | COC(=O)c1cccc(-c2ccc(/C=C3\S/C(=N\c4ccc(OC)cc4)N(c4ccc(OC)cc4)C3=O)o2)c1 | >200 | > 200
19 | > 200 | COC(=O)COc1ccc(/C=C2\S/C(=N\c3ccccc3)N(c3ccccc3)C2=O)cc1OC | >200 | > 200
20 | > 200 | Cc1ccccc1/N=C1\S/C(=C\c2ccc(O)cc2)C(=O)N1c1ccccc1C | >200 | > 200
21 | 6.25 (≈ 3.09 µg/mL) | Cc1ccc(/N=C2\S/C(=C\c3ccc(-c4cccc(C(=O)O)c4)o3)C(=O)N2c2ccc(C)cc2)cc1 | 12.5 | 25
22 | 12.5 (≈ 6.18 µg/mL) | Cc1ccccc1/N=C1\S/C(=C\c2ccc(-c3cccc(C(=O)O)c3)o2)C(=O)N1c1ccccc1C | 25 | 25
23 | 50 (≈ 24.3 µg/mL) | CCc1ccccc1/N=C1\S/C(=C\c2ccc(OCC(=O)O)cc2)C(=O)N1c1ccccc1CC | 100 | 100
24 | 12.5 (≈ 6.53 µg/mL) | CCc1ccccc1/N=C1\S/C(=C\c2ccc(-c3cccc(C(=O)O)c3)o2)C(=O)N1c1ccccc1CC | 25 | 25
25 | 50 (≈ 25.8 µg/mL) | CCc1ccccc1/N=C1\S/C(=C\c2ccc(OCC(=O)O)c(OC)c2)C(=O)N1c1ccccc1CC | 100 | 100
